Screens: PubChem BioAssay, several laboratories
This is a sample that favours compounds with a hit; in the whole collection about 2.3% have one here.
CRFBP-R2 block – blocks CRF-induced signaling of the CRF-BP/CRF-R2 complex. HEK293 CRF-R2/CRF-BP, CRF-induced calcium fluorescence. inhibition, % at 11.8 µM. 0.59% of 350,000 active;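 active means inhibition of the ligand-induced calcium signal above about 50% at the single tested concentration, limit read from the data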
TPT1 inhibitor – C. albicans TPT1 enzyme inhibition; recombinant caTPT1, FP RNA substrate dephosphorylation; inhibition, % at 5 µM; 0.81% of 300,000 active; AID 1962;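 active means inhibition above the mean of all tested compounds plus 3 SD, set per screening campaign, cut at about 24% in these data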;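 further: plate controls were DMSO alone for no effect and ferristatin control at 100 nM for full effect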
CSN inh – inhibitors of human CSN-mediated cullin deneddylation | Purified CSN, SCF-Nedd8-OG deneddylation, fluorescence polarization | Q92905 | inhibition, % at 12.5 µM | 0.38% of 360,000 active;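 active means pattern-corrected inhibition above about 35%, with an unprinted fluorescence ratio check between 0.5 and 1.5, limit read from the data, passing the limit was not always enough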;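 further: 0% = enzyme with substrate and 100% = substrate without enzyme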
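Assay system: HEK293T-derived human Csn5 enzyme; quantity: 0.24 nM enzyme; medium: Tris/NaCl/DTT buffer, pH 7.5; also added: substrate SCFSkp2-Nedd8OG, 10 nM; doses: 12.5 µM compound; schedule: 90 min reaction at room temperature; signal: FP; read-out: % inhibition of substrate cleavage by Csn5; benchmarks: substrate-only high control, full reaction low control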
CRFR2-BP ag – agonists of human CRF-binding protein/CRF-R2 receptor complex; activation, % at 13.2 µM; 0.46% of 350,000 active; HEK293 CRF-R2/CRF-BP, calcium dye fluorescence (FLIPR); percent of saturating CRF peptide response;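 active means activation of at least 50%, plus an integration ratio under a set limit after plate pattern correction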;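 further: plate controls were neutral control wells without compound for no effect and CRF at EC100 for full effect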
HNF4A DNA FP – change in binding of human HNF4 alpha to DNA; HNF4a-FITC DNA binding, fluorescence polarization, 1 h; P41235; 0.3% of 360,000 active; activity change, % at 10 µM; in the data active means activity change above about 30%, passing the limit was not always enough
Target sequence (P41235 whole entry, looked up): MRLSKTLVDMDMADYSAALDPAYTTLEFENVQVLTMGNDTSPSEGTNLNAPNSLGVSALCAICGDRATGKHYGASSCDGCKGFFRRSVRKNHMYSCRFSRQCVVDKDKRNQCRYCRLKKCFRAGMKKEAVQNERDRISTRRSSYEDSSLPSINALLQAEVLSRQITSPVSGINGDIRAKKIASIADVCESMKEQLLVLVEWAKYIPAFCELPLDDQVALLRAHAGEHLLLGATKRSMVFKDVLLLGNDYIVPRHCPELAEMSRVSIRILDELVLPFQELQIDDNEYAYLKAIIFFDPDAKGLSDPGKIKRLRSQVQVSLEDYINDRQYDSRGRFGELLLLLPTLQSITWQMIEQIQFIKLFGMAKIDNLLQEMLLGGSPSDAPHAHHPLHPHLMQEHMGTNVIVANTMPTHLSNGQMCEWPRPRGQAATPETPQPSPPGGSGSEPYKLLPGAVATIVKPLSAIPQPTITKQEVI
Rpn11 inh – blocks the human proteasome subunit Rpn11. O00487. human 26S proteasome, Ub4-pepOG fluorescence polarization; 20S core pre-blocked with epoxomicin. calls only at 20 µM. 0.59% of 360,000 active;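 active means inhibition at 20 µM, scaled to each plate's controls, above about 33%, limit read from the data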
* hit, by the source's call; i = inactive; · = no result shown; + = active, no number.

SMILES | CRFBP-R2 block | TPT1 inhibitor | CSN inh | CRFR2-BP ag | HNF4A DNA FP | Rpn11 inh
COc1ccc(Nc2nc(N3CCOCC3)nc(N3CCOCC3)n2)cc1 | -6.5 | · | 0.9 | -6.3 | 1.5 | i
Cc1noc(C)c1C(=O)N1CCc2ccccc2C1 | 6.9 | 1.7 | -1.2 | -1.4 | 0.7 | i
Cc1ccc2oc(=O)c(/C=C(\O)c3sc(C)nc3C)nc2c1 | -106.5 | 0.2 | 9.0 | 122.6* | 6.3 | i
Oc1oc(-c2cccc3ccccc23)nc1/C=N/c1nccs1 | -49.6 | 31.0* | 12.8 | 38.4 | -2.4 | i
O=C(COC(=O)c1cc(Br)ccc1O)NC1CCCCCC1 | 8.2 | 1.4 | -3.4 | -1.4 | -1.3 | i
CC1(C)CC[C@]2(C(=O)O[C@@H]3O[C@H](CO)[C@@H](O)[C@H](O)[C@H]3O)CC[C@]3(C)C(=CCC4[C@@]5(C)CC[C@H](O[C@@H]6O[C@H](C(=O)O)[C@@H](O[C@H]7OC[C@@H](O)[C@@H](O)[C@@H]7O)[C@H](O)[C@H]6O)C(C)(C)C5CC[C@]43C)[C@@H]2C1 (stereo not given in full) | -10.5 | · | 2.1 | -0.4 | 5.8 | i
CCN(c1ccccc1)S(=O)(=O)c1ccc(C(=O)NCc2ccccn2)cc1 | -1.2 | · | -4.8 | -0.1 | -4.6 | i
CCN(CC)c1ccc(NC(=O)CCCOc2cccc(C)c2)cc1 | 8.8 | · | -4.7 | -1.7 | 0.8 | i
CC(NC(=O)Nc1nnc(C(F)(F)F)s1)(C(F)(F)F)C(F)(F)F | 28.1 | -7.4 | 2.7 | 59.4* | -1.8 | i
CC(=O)c1ccc2c3c(cccc13)C(=O)N(c1c(C)nn(C)c1C)C2=O | -1.9 | 0.2 | -3.1 | 1.5 | -2.7 | i
Cc1ccc2cc(CN(C(=O)c3ccco3)c3ccccc3C)c(=O)[nH]c2c1 | 13.5 | -2.7 | -6.1 | -1.7 | -1.0 | i
Cc1c(C)c2ccc(OCC(=O)NCc3ccccn3)cc2oc1=O | 6.2 | -2.5 | 72.3* | -1.1 | 2.5 | i
Cc1nn(C)c(C)c1CNC(=O)Nc1cccc(Cl)c1 | -1.8 | -3.2 | 1.6 | 4.5 | 1.9 | i
CNc1nc(-c2ccc3c(c2)CCN3C(=O)CC(C)(C)C)c(C)s1 | -3.9 | -2.0 | -2.8 | -3.8 | -0.7 | i
OCCC1CN(Cc2nc(-c3ccccc3)cs2)CCN1C1CCCC1 (stereo not given) | -1.6 | 3.3 | -5.2 | 1.1 | 9.1 | i
CCCCOc1ccccc1C1C(C(=O)OC)=CN(CC)C=C1C(=O)OC | 59.3* | -2.1 | 7.1 | -0.5 | -0.3 | i
Cc1ccnc(SCC(=O)Nc2sc3c(c2C#N)CCC(C(C)(C)C)C3)n1 (stereo not given) | -33.5 | -1.3 | 0.6 | 0.5 | -2.7 | i
Cc1ccccc1-n1c(SCC(N)=O)nc2sc(-c3ccccc3)cc2c1=O | -10.0 | -3.1 | 1.1 | -0.8 | -0.9 | i
O=C(COC(=O)c1cc2ccccc2cc1O)NC1CCCCC1 | 87.3* | · | 1.8 | -0.8 | -3.6 | i
Nc1c(-c2ccccn2)cnn1-c1nc(-c2ccc(F)cc2)cs1 | -19.5 | 2.2 | -7.2 | 9.6 | -1.9 | i
Cc1n[nH]c(C)c1N1C(=O)c2cccc3c(N4CCCCCC4)ccc(c23)C1=O | -375.4 | -6.9 | -70.1 | 399.5* | -86.2 | i
Cc1ccc(C)c(NC(=S)Nc2cccc3cnccc23)c1 | 4.4 | 0.2 | 35.5* | 0.8 | 0.6 | i
CCN(C(=O)CCc1nnc2ccc(N3CCC4(CC3)OCCO4)nn12)c1ccccc1 | 51.8* | -1.5 | 0.3 | -0.3 | -4.0 | i
CCCCNC(=O)C1(C)CCCCN1C(=O)c1cc2ccccc2s1 (stereo not given) | · | · | 0.6 | · | -3.9 | i
COC(=O)c1ccc(NC(=O)c2ccccc2NS(C)(=O)=O)cc1 | 21.0 | 2.8 | -2.1 | 7.5 | -1.5 | i
Cc1c(C(=O)Nc2nc(-c3ccccn3)cs2)oc2ccccc12 | 2.7 | · | 7.3 | 1.9 | -1.0 | +
Cc1cc(C(F)(F)F)c(C#N)c(SCC(=O)Nc2nc3ccccc3s2)n1 | -164.0 | 16.0 | 51.6 | 80.2* | 54.2 | ·
